FLuc stim CS: firefly luciferase counter-screen for stimulation assays; activation factor at 10 µM; 200,000 tested, under 10 active; P08659; ATPlite luciferase biochemical, luminescence, 10 min; 0 = ATP-free wells, 1 = DMSO control; AID 1027;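 active = luciferase activation factor, scaled between plate controls, of at least 2 with compound at 10 µM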
Target sequence (P08659 whole entry, looked up): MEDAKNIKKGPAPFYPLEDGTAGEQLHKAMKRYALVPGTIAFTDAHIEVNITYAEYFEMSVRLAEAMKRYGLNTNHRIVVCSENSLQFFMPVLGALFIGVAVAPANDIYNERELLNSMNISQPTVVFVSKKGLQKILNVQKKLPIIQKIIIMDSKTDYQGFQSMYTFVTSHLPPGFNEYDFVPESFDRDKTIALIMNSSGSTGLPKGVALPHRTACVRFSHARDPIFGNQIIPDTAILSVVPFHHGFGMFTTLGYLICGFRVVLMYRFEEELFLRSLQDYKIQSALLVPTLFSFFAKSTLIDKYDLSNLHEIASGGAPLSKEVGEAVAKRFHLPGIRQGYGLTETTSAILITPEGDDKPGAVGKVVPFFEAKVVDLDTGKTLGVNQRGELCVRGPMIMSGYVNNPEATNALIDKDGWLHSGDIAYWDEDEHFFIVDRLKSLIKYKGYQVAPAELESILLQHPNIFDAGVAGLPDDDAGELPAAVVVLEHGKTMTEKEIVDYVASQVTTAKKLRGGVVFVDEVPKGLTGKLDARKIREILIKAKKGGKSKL
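System: luciferase plus luciferin reagent, cell-free; medium: PBS as buffer for the ATP substrate; dosing: test compounds dosed from 2 mM stocks in 100% DMSO; timing: 10 min post-reagent at room temperature; measured by: luminescence measurement of luciferase light output; evaluation: luciferase activation, seen as luminescence increase over controls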
Platelet DG rel: platelet dense granule release activity | actives 0.22% (n = 300,000) | human platelet-rich plasma, SFLLRN dense granule ATP release, luminescence | inhibition, %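 (compounds screened at 7.5 µM in platelet-rich plasma)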;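 active = mean replicate score, as percent of positive control, at or above 50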
PPC-1+TRAIL kill: PPC-1 cancer cell killing with TRAIL present. PPC-1 cells + TRAIL, ATPLite viability luminescence. cell killing (% activity), % at 4 µM or 5 µM. actives 0.41% (n = 220,000). AID 1443;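 active = cell killing above 50% in the first pass at 4 µM, then a duplicate retest at 5 µM averaging 50% or more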;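 also: plate controls were cells with TRAIL plus DMSO for no effect and medium-only wells lacking cells for full effect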
C8 TRAIL sens: caspase-8 TRAIL sensitization. NB7+C8 cells + TRAIL, ATPlite viability luminescence. inhibition (viability loss, TRAIL sensitization), % at 10 µM. actives 1% (n = 360,000). AID 624354;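 active = compounds causing at least 50% loss of cell viability in the single-dose screen, relative to plate controls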
FLuc inhib CS: counter-screen for luciferase assay inhibitors: firefly luciferase inhibition; actives 1.5% (n = 200,000); AID 1006; inhibition, % at 10 µM; ATPLite firefly luciferase biochemical luminescence, 10 min;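 active = inhibition above about 50% when tested at 10 µM, limit read from the data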
The depositor's hits bear a star; · = not tested or not shown. Sampled rows, rich in hits. Any-hit rate of the full collection: about 1.6%.

SMILES	FLuc stim CS	Platelet DG rel	PPC-1+TRAIL kill	C8 TRAIL sens	FLuc inhib CS
Cc1cc(C)cc(CC(=O)N2CCC2(C)C(=O)NS(=O)(=O)c2cc(C)ccc2F)c1 (stereo not drawn)	·	·	·	-22	·
N#Cc1c(/N=C/c2cc(Br)cs2)sc2c1CCC2	·	2	·	-10	·
CCC(CC)NC(=O)Nc1cccc(C)c1C	1	-9	-30	-6	-2
Cc1ccc(C(C)C)c(OCC(=O)Nc2ccc3c(c2)nc(CCN2CCCCC2)n3C)c1	·	3	·	56*	·
COc1ccc(/C=C(\C#N)c2nc3ccccc3[nH]2)cc1O	·	4	·	52*	·
c1ccc(NC2=Nc3cccc4cccc2c34)cc1	0.9	13	12	3	6
Cc1cc2sc3ccc(C#CC4(O)CCCCC4)cc3c(=O)c2cc1C	·	7	·	88*	·
Nc1nc(-c2ccc(-c3ccccc3)cc2)cs1	0.3	11	8	59*	72*
Cc1cc(/C=N/NC(=O)c2cccc(F)c2)c(C)n1-c1ccccc1	0.2	4	16	27	79*
O=CNc1cc(-c2ccoc2)cn2c(-c3ccc(F)cc3)cnc12	·	·	·	-4	·
CCCCN(C=O)c1c(CC)nc2c(OCc3ccc(S(C)(=O)=O)cc3)cccn12	·	·	·	-7	·
CCc1nc2ccc(C(=O)N3CCN(S(=O)(=O)CC)CC3)cn2c1N(CC)CCN(C)C	·	·	·	1	·
Cc1ccc(NC(=O)CSc2nn(-c3ccccc3)c(=S)s2)cc1S(=O)(=O)N(C)C	1.1	4	-12	66*	-6
CCN(CC)c1ccc(N=Cc2ccccc2[N+](=O)[O-])cc1	0.3	5	57*	-3	66*
CC1CCN(C(=O)COC(=O)c2n[nH]c3ccccc23)CC1	0.5	36	20	27	55*
CC(C)(C)C1CCc2c(sc(NC(=O)c3cccs3)c2C(N)=O)C1 (stereo not drawn)	0.4	0	24	42	58*
COC(=O)Cn1c(=O)c(C(=O)CCl)c(N)n(Cc2ccccc2)c1=O	·	3	10	82*	·
O=C(NC(c1ccc(-c2ccccc2)cc1)c1cnccn1)C1CCN(CCCOc2ccccc2)CC1 (stereo not drawn)	·	·	·	26	·
COc1ccc2cc(CN(C)C(=O)CN3C(=O)NC4(CCCC4)C3=O)ccc2c1	·	·	·	-8	·
N/C(=N\OC(=O)c1ccccc1[N+](=O)[O-])c1cccnc1	0.6	6	44	-15	37
CCCC(C)(C)C(=O)N1CCC1(C)C(=O)Nc1cccc(OC)c1 (stereo not drawn)	·	·	·	-16	·
O=C(COc1ccccc1[N+](=O)[O-])Nc1cccnc1	0.8	3	19	6	21
Nc1ccn([C@@H]2O[C@H](CN=C3NS(=O)(=O)c4ccccc43)[C@@H](O)[C@H]2O)c(=O)n1	·	·	·	-16	·
Cc1ccccc1Oc1cc(-n2ncc(Cl)c(Cl)c2=O)ncn1	1.1	·	18	97*	-9
Cc1nc(NCC2CCCO2)nc2c1C(=O)CC(C)C2 (stereo not drawn)	1.1	-1	-12	52*	-6
SMILES	FLuc stim CS	Platelet DG rel	PPC-1+TRAIL kill	C8 TRAIL sens	FLuc inhib CS
CCS(=O)(=O)c1ncc(Cl)c(C(=O)Nc2ccc(S(=O)(=O)N3CCC(C)CC3)cc2)n1	·	7	·	94*	·
Cc1ccc(CN2[C@@H](Cc3ccccc3)C(=O)CS2(=O)=O)cc1	·	·	·	64*	·
O=C(N/N=C/c1cccs1)c1ccc2ncccc2c1	0.9	12	4	-4	11
C[C@@H]1CN([C@@H](C)CO)C(=O)c2cc(C3=CCCCC3)cnc2O[C@H]1CN(C)C(=O)Nc1cccc(F)c1	·	·	·	4	·
COc1cccc(C(=O)O/N=C(\N)c2ccc(C)cc2)c1	·	9	·	39	·
CN1CCSc2ccc(C(=O)NCc3ccccc3F)cc21	·	73*	·	1	·
CCC(=O)Oc1ccc(-c2nc(-c3cccnc3)no2)cc1	0.4	81*	31	19	61*
O=C(Nc1cccc(O)c1)C(=O)Nc1ccccn1	0.2	71*	42	71*	84*
CCCN(C)C[C@@H]1Oc2ncc(Br)cc2C(=O)N([C@@H](C)CO)C[C@H]1C	·	·	·	-9	·
CNC(=O)C1CN(C(=O)c2nn(Cc3ccccc3)c(=O)c3ccccc23)c2ccccc2O1 (stereo not drawn)	·	·	·	-3	·
CC(O)(c1ccc(F)c(F)c1)c1nc(-c2cc3ccccc3o2)cs1 (stereo not drawn)	·	·	·	3	·
